pIC50: −log10 of the molar value.
Key:
Rattus norvegicus = species: Rattus norvegicus; assay: Tested for the inhibitory activity against rat kidney Na+, K+-ATPase; type: functional
How it was run: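 Na+,K+-ATPase was taken from partially purified rat kidney microsomes. Inhibition was measured by phosphate release (Fiske–Subbarow) using 1.2 mM ATP.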

[1] = target: GABA-A receptor; anion channel; assay: Inhibition of [3H]flunitrazepam binding to rat brain synaptosomes; type: subcellular
How it was run: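 Crude rat brain synaptosomes (200 µg protein; cerebellum and brainstem removed) were incubated with 0.2 nM [3H]-flunitrazepam in buffered Krebs solution for 90 min at 4 °C.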

[2] = target: T1, Polyunsaturated fatty acid 5-lipoxygenase (Homo sapiens, UniProt P09917); assay: Tested for the inhibitory activity against 5-lipoxygenase
T1 sequence (P09917 whole entry): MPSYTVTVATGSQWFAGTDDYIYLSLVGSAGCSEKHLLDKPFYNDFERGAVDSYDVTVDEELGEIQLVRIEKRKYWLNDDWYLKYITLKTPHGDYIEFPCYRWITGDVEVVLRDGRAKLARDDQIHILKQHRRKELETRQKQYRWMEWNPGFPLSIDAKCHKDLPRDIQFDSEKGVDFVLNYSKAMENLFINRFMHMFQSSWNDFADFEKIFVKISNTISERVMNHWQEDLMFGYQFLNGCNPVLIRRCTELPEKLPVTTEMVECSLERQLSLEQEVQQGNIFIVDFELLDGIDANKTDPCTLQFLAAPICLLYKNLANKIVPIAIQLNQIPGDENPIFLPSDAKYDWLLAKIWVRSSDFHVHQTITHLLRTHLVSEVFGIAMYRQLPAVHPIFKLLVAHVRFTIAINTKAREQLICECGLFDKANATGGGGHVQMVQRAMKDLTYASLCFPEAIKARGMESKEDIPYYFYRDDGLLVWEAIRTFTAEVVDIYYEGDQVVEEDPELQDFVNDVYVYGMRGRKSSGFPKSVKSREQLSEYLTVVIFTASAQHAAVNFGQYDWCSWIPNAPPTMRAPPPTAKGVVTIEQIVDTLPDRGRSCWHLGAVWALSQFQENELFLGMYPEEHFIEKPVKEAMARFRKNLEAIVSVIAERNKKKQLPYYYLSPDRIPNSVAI

P06732 = assay: (§1) Concentration required to antagonise the creatine kinase release induced by Bothrops jararacussu venom; type: functional
P06732, sequence (P06732 whole entry): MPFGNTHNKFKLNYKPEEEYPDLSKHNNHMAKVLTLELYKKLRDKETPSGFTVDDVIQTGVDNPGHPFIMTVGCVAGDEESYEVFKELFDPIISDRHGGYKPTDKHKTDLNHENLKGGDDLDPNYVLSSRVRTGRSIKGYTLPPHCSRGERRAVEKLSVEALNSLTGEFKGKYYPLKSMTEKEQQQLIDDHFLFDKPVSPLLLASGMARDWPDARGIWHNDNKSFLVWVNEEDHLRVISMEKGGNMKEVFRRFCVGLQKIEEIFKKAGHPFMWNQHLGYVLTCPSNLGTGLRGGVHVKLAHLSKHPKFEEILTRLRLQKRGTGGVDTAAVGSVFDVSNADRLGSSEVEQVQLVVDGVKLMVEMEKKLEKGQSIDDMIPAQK

[3] = Tested for antimyotoxic activity of the compound; type: functional
Bothrops jararacussu = assay: as §1; type: functional, organism-based

SMILES | pIC50 (Rattus norvegicus) | pIC50 [1] | Concentration (P06732) [µM] | other results
COc1cc(O)c2c(c1)oc(=O)c1c3cc(O)c(O)cc3oc21 [WEDELOLACTONE] | 6.15 | 5.70 |  | pIC50 [2]: 5.60
COc1cc2oc3c4ccc(O)cc4oc(=O)c3c2cc1O |  |  | 30 | 
COc1cc2oc(=O)c3c4cc(O)c(O)cc4oc3c2cc1O | 6.30 | < 4.00 |  | pIC50 [3]: 6.00; Concentration (Bothrops jararacussu): 30 µM
O=c1oc2cc(O)ccc2c2oc3cc4c(cc3c12)OCO4 |  |  | 30 | 
O=c1oc2cc(O)ccc2c2oc3cc(O)c(O)cc3c12 |  |  | 30 | 
COc1cc2oc(=O)c3c4cc(OC)c(O)cc4oc3c2cc1O |  |  | 30 | 
